Values belong to the molecule of their own block, whether it stands above or below them. Activity calls are given as the source filed them. No cut-off for these calls is given here.
Columns and labels:
[1] = molecular target: T1, Proteasome subunit beta type-8 (Homo sapiens, UniProt P28062); test: Inhibition of human 20S immunoproteasome beta 5 chymotrypsin-like activity
T1 sequence (P28062 whole entry): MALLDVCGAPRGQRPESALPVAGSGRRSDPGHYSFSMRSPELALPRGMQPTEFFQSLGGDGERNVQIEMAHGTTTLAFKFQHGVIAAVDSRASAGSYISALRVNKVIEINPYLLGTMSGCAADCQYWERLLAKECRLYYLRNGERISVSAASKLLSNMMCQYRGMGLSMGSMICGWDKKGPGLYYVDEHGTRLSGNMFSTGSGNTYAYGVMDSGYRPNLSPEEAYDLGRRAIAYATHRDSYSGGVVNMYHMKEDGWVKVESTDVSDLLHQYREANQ
In short: (§1)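 Purified human proteasomes were used in a 96-well format assay: immunoproteasome i-20S from PBMC and constitutive c-20S from red blood cells. The readout was fluorogenic AMC peptide substrate cleavage on a plate reader, and IC50 values were determined from it.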

[2] = organism: Homo sapiens; test: Selectivity index, ratio of IC50 for inhibition of human constitutive 20S proteasome beta 5 chymotrypsin-like activity to IC50 for inhibition of human 20S immunoproteasome beta 5 chymotrypsin-like activity
[3] = molecular target: T2, Proteasome Macropain subunit MB1 (Homo sapiens, UniProt P28074); test: Inhibition of human constitutive 20S proteasome beta 5 chymotrypsin-like activity; in short: as §1
T2 sequence (P28074 whole entry): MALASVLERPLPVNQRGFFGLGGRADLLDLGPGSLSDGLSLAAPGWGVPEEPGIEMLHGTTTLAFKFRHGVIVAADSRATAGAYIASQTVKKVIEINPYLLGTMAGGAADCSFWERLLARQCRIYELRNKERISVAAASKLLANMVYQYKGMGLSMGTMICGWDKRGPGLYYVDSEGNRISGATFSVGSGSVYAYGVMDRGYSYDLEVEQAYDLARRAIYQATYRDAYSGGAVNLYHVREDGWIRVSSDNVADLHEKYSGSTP

[4] = molecular target: T3, Proteasome subunit beta type-10 (Homo sapiens) (UniProt P40306); test: Inhibition of human 20S immunoproteasome beta 2 at 33.3 uM relative to control
T3 sequence (whole entry): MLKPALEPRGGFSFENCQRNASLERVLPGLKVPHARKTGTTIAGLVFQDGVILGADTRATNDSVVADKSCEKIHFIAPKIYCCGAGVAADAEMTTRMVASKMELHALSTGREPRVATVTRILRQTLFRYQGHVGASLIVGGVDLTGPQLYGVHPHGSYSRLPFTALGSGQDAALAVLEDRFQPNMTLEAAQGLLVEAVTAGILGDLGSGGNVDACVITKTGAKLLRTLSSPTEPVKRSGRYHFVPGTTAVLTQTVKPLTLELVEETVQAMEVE

[5] = Inhibition of anti-CD3 antibody-stimulated T cell proliferation in human PBMCs; type: functional, tissue-based; conditions: PBMC
[6] = molecular target: proteasome subunit beta type-6, β1c, PSMB6 (Homo sapiens) (UniProt P28072); test: Inhibition of human 20S constitutive proteasome beta 1 at 33.3 uM relative to control
Sequence of proteasome subunit beta type-6, β1c, PSMB6 (Homo sapiens) (P28072 whole entry, looked up): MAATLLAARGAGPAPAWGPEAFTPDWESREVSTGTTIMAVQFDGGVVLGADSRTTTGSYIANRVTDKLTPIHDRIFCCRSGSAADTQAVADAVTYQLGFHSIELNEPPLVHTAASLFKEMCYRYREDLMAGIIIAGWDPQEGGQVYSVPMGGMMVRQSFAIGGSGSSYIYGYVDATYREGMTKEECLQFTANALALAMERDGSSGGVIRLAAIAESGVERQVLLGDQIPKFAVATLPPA

[7] = molecular target: T4, Proteasome subunit beta type-9 (Homo sapiens) (UniProt P28065); test: Inhibition of human 20S immunoproteasome beta 1 at 33.3 uM relative to control
T4 sequence (whole entry): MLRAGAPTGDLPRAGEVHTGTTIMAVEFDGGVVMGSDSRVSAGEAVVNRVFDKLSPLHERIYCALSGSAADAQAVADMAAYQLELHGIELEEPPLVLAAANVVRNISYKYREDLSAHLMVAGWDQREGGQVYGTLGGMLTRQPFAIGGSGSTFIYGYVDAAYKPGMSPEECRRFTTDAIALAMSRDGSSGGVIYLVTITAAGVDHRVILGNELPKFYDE

[8] = molecular target: Trypsin (Homo sapiens) (UniProt P07477+P07478+P35030); test: Inhibition of trypsin (unknown origin) at 11.1 to 100 uM; conditions: dose 11.1-100 µM
[9] = molecular target: proteasome subunit beta type-7, β2c, PSMB7 (Homo sapiens) (UniProt Q99436); test: Inhibition of human 20S constitutive proteasome beta 2 at 33.3 uM relative to control
Sequence of proteasome subunit beta type-7, β2c, PSMB7 (Homo sapiens) (Q99436 whole entry, looked up): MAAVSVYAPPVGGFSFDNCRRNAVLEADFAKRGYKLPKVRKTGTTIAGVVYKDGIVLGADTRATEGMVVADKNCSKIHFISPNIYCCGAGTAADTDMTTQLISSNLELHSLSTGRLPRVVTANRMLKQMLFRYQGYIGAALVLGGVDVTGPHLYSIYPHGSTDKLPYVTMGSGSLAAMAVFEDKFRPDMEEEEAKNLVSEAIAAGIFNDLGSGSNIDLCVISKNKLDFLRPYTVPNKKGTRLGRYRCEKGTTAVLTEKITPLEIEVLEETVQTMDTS

[10] = organism: Homo sapiens; test: Inhibition of alpha-chymotrypsin (unknown origin) at 11.1 to 100 uM; conditions: dose 11.1-100 µM
[11] = molecular target: Procathepsin L (Homo sapiens) (UniProt P07711); test: Inhibition of cathepsin L (unknown origin) at 11.1 to 100 uM; conditions: dose 11.1-100 µM
Sequence of Procathepsin L (Homo sapiens) (P07711 114-333 limits assumed): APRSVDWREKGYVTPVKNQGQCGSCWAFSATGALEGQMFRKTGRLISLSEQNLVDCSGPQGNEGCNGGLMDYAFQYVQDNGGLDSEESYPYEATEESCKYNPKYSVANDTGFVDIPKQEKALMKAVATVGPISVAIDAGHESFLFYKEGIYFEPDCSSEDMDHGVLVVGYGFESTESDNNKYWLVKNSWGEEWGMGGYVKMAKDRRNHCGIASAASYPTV

[12] = molecular target: T1, Proteasome subunit beta type-8; test: Inhibition of human 20S immunoproteasome beta 5 chymotrypsin-like activity in human KARPAS-1106P cells incubated for 2 hrs by proteasome-Glo assay; type: cell-based

- IC50 [1]: 479 nM
- Ratio IC50 [2]: 2
- IC50 [3]: 980 nM
SMILES: COC[C@H](NC(=O)[C@H](CC(=O)NOC(C)(C)C)NC(=O)CCc1ccccc1)C(=O)NCc1cccc(OC)c1OC

- IC50 [1]: 28.4 nM
- Ratio IC50 [2]: 6
- IC50 [3]: 170 nM
SMILES: C[C@H](NC(=O)[C@H](CC(=O)NOC(C)(C)C)NC(=O)CCc1ccccc1)C(=O)NCc1cccc2[nH]ccc12

- inhibition [4]: < 50%
- inhibition [6]: < 50%
- inhibition [7]: < 50%
- inhibition [8]: inactive
- inhibition [9]: < 50%
- inhibition [10]: inactive
- inhibition [11]: inactive
SMILES: COC[C@H](NC(=O)[C@H](CC(=O)NC(C)(C)C)NS(=O)(=O)c1ccc(C)cc1)C(=O)NCc1ccc(F)c2ccccc12
- EC50 [5]: 73 nM

- inhibition [4]: < 50%
- inhibition [6]: < 50%
- IC50 [1]: 1.6 nM
- IC50 [12]: 39 nM
- inhibition [7]: < 50%
- inhibition [8]: inactive
- inhibition [9]: < 50%
- inhibition [10]: inactive
- inhibition [11]: inactive
SMILES: C[C@H](NC(=O)[C@H](CCC(=O)NC(C)(C)C)NC(=O)CCc1ccccc1)C(=O)NCc1ccc(F)c2ccccc12
- EC50 [5]: 44 nM

- inhibition [4]: < 50%
- inhibition [6]: < 50%
- inhibition [7]: < 50%
- inhibition [8]: inactive
- inhibition [9]: < 50%
- inhibition [10]: inactive
- inhibition [11]: inactive
SMILES: COC[C@H](NC(=O)[C@H](CCC(=O)NC(C)(C)C)NS(=O)(=O)c1ccc(C)cc1)C(=O)NCc1ccc(F)c2ccccc12
- EC50 [5]: 18 nM

- IC50 [1]: 83.7 nM
- Ratio IC50 [2]: 12
- IC50 [3]: 1040 nM
SMILES: COC[C@H](NC(=O)[C@H](CC(=O)NOC(C)(C)C)NC(=O)CCc1ccccc1)C(=O)NCc1cccc2cccnc12

- IC50 [1]: 1160 nM
- Ratio IC50 [2]: 11
- IC50 [3]: 12700 nM
SMILES: C[C@H](NC(=O)[C@H](CC(=O)NOC(C)(C)C)NC(=O)CCc1ccccc1)C(=O)NCc1cccc2ncccc12

- inhibition [4]: < 50%
- inhibition [6]: < 50%
- inhibition [7]: < 50%
- inhibition [8]: inactive
- inhibition [9]: < 50%
- inhibition [10]: inactive
- inhibition [11]: inactive
SMILES: Cc1cc(C(=O)N[C@@H](CCC(=O)NC(C)(C)C)C(=O)N[C@@H](C)C(=O)NCc2ccc(F)c3ccccc23)no1
- EC50 [5]: 73 nM

- Ratio IC50 [2]: 28
SMILES: COC[C@H](NC(=O)[C@H](CC(=O)N1CCCC1)NC(=O)CCc1ccccc1)C(=O)NCc1cccc2ccccc12

- Ratio IC50 [2]: > 2.8
- IC50 [3]: > 100000 nM
SMILES: NC(=O)C[C@H](NC(=O)CCc1ccccc1)C(=O)N[C@@H](Cc1ccc(F)cc1)C(=O)NCc1cccc2ccccc12

- Ratio IC50 [2]: 274
SMILES: COC[C@H](NC(=O)[C@H](CC(=O)NC(C)(C)C)NC(=O)c1cc(C)on1)C(=O)NCc1cccc2ccccc12

- Ratio IC50 [2]: 71
SMILES: COC[C@H](NC(=O)[C@H](CC(=O)NC(C)(C)C)NC(=O)CCc1ccccc1)C(=O)NCc1cccc2ccccc12

- IC50 [1]: 2620 nM
- Ratio IC50 [2]: 23
- IC50 [3]: 59000 nM
SMILES: C[C@H](NC(=O)[C@H](CC(=O)NOC(C)(C)C)NC(=O)CCc1ccccc1)C(=O)NCc1ccnc2ccccc12

- inhibition [4]: < 50%
- inhibition [6]: < 50%
- inhibition [7]: < 50%
- inhibition [8]: inactive
- inhibition [9]: < 50%
- inhibition [10]: inactive
- inhibition [11]: inactive
SMILES: Cc1ccc(S(=O)(=O)N[C@@H](CCC(=O)NC(C)(C)C)C(=O)N[C@@H](C)C(=O)NCc2ccc(F)c3ccccc23)cc1
- EC50 [5]: 39 nM

- inhibition [4]: < 50%
- inhibition [6]: < 50%
- inhibition [7]: < 50%
- inhibition [8]: inactive
- inhibition [9]: < 50%
- inhibition [10]: Active
- inhibition [11]: Active
SMILES: C[C@H](NC(=O)[C@H](CC(=O)NC(C)(C)C)NC(=O)C(=O)c1c[nH]c2ccccc12)C(=O)NCc1cccc2ccccc12
- EC50 [5]: 21 nM

- IC50 [1]: 14.4 nM
- Ratio IC50 [2]: 7
- IC50 [3]: 101 nM
SMILES: COC[C@H](NC(=O)[C@H](CC(=O)NOC(C)(C)C)NC(=O)CCc1ccccc1)C(=O)NCc1cccc(OC)c1

- Ratio IC50 [2]: > 7
- IC50 [3]: > 100000 nM
SMILES: COC[C@H](NC(=O)[C@H](CC(=O)N1CCC1)NC(=O)CCc1ccccc1)C(=O)NCc1cccc2ccccc12

- Ratio IC50 [2]: 58
SMILES: COC[C@H](NC(=O)[C@H](CC(=O)N1CCCCC1)NC(=O)CCc1ccccc1)C(=O)NCc1cccc2ccccc12

- IC50 [1]: 501 nM
- Ratio IC50 [2]: 54
- IC50 [3]: 27200 nM
SMILES: COC[C@H](NC(=O)[C@H](CC(=O)NOC(C)(C)C)NC(=O)CCc1ccccc1)C(=O)NCc1cccc2c1NCCC2

- Ratio IC50 [2]: > 9
- IC50 [3]: > 100000 nM
SMILES: COC[C@H](NC(=O)[C@H](CC(=O)N(C)C)NC(=O)CCc1ccccc1)C(=O)NCc1cccc2ccccc12

- Ratio IC50 [2]: 8
SMILES: CCN(CC)C(=O)C[C@H](NC(=O)CCc1ccccc1)C(=O)N[C@@H](COC)C(=O)NCc1cccc2ccccc12

- IC50 [1]: 21700 nM
- Ratio IC50 [2]: > 5
- IC50 [3]: > 100000 nM
SMILES: COC[C@H](NC(=O)CCc1ccccc1)C(=O)N[C@@H](C)C(=O)NCc1cccc2ccccc12

From ChEMBL document CHEMBL4699588, “Structure-Activity Relationships of Noncovalent Immunoproteasome β5i-Selective Dipeptides” (J Med Chem, 2020)
